Arr AP2 block: human beta-arrestin and AP2 interaction inhibition. actives 0.31% (n = 340,000). FITC-arrestin peptide / GST-AP2 beads, flow cytometry; AP2 beta2 appendage carries R879A mutation. inhibition, % at 10 µM. AID 504490;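 active means inhibition above a set limit, near 3 SD of compounds lacking own fluorescence, cut at about 54% in these data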;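 further: plate controls were DMSO wells for no effect and 5 µM unlabelled arrestin peptide for full effect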
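System: GST-AP2 R879A glutathione beads | Also added: FITC-arrestin peptide, 50 nM | Times: 12 min plus 1 h, RT | Signal: Bead flow cytometry, FITC channel | Buffer or medium: PBS with 0.05% Tween 20 and 0.1% BSA | Read-out basis: Percent drop in bead-associated FITC signal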
PolyA inhibitor: inhibitors of polyadenylation in S. cerevisiae | S. cerevisiae SKY197-pL101 polyadenylation reporter, beta-gal luminescence; efflux-impaired pdr1/pdr3 knockout yeast; score 100 = 6 SD above DMSO | activity score, % at 12 µM | actives 0.02% (n = 300,000) | AID 1875;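 active means lowest replicate activity score at least 50, where 100 means six control SD above control mean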;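 further: yeast exposed to compound for 9 h at 30 °C; higher score means more reporter readthrough which indicates perturbed polyadenylation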
NLRP3 yeast inh: NALP3 inhibition in yeast | Yeast reconstituted NLRP3/ASC/caspase-1, beta-gal luminescence, 24 h | inhibition, % at 10 µM | actives 0.39% (n = 330,000);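 active means inhibition of 50% or more; inactive means inhibition below 50%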;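 further: plate controls were induced DMSO wells for no effect and uninduced yeast grown without galactose for full effect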
NALP1 inh: inhibitors of NALP1 inflammasome in yeast. S. cerevisiae NALP1/ASC/caspase-1 growth, X-gal OD620, 72 h. inhibition, % at 10 µM. actives 0.61% (n = 280,000). AID 2071; in the data active means inhibition mostly above about 24%, no sharp cut-off; inactive means mostly below about 32%
ALR H2O2 inh: inhibitors of human sulfhydryl oxidase ALR; purified ALR, DTT oxidation, H2O2 HRP-luminol luminescence; P55789; actives 3.8% (n = 290,000); inhibition, % (concentration not given with the values); AID 485317;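 active means mean replicate inhibition above about 79%, with every replicate also reaching it, limit read from the data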
Target sequence (P55789 whole entry, looked up): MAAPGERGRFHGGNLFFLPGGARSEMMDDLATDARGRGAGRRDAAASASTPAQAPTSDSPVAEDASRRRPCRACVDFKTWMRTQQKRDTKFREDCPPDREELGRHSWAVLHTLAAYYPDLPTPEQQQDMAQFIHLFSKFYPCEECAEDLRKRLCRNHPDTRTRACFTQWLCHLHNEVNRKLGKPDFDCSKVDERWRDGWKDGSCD
DSG3 Ab inh: blocks pemphigus antibody binding to human desmoglein-3; P32926; actives 0.48% (n = 310,000); binding (percent of control), % at 10 µM; DSG3-coupled beads, scFv-anti-DSG3-GFP binding, flow cytometry; stronger effect = lower value; AID 588358;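 active means binding more than 3 SD below its plate's average and above zero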;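 further: hits lower antibody fragment binding to DSG3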
* marks the source's active call; other numbers are inactive results; u = inconclusive; x = not tested or not shown. Most compounds without a hit are left out; they make up all but 4.6% or so of the library.

SMILES	Arr AP2 block	PolyA inhibitor	NLRP3 yeast inh	NALP1 inh	ALR H2O2 inh	DSG3 Ab inh
COc1ccc(NCC(=O)N/N=C2\CCc3ccccc32)cc1	25	13	21	-6	-10	106*
COc1ccc(CCN(Cc2cc3cc(C)cc(C)c3nc2Cl)C(=O)C2CC2)cc1	5	7	-1	7	0	95
CCc1cc(SC#N)cc(C)c1NC(=O)CCl	10	-7	-5	18	98*	95
COc1ccc(NC(=O)COC(=O)CCc2ccccc2)c(OC)c1	15	-15	20	9	0	48*
O=[N+]([O-])c1ccccc1S(=O)(=O)n1cnc2ccccc21	12	-5	-10	4	95*	98
CCN(CC(=O)Nc1c(F)cccc1F)C(=O)CCCN1C(=O)c2cccc3cccc(c23)C1=O	x	x	x	x	x	101
COc1cc(NS(=O)(=O)c2ccc(NC(=O)COc3ccccc3Cl)cc2)nc(OC)n1	x	2	13	26	93*	x
Cc1ccc(-n2ncc3c(=O)[nH]c(SCC(=O)N4CCN(c5ccccc5)CC4)nc32)cc1	11	-6	7	-85	-8	-32*
O=S1(=O)CCN(C2CC2)CC1	x	x	x	x	x	104
COc1ccccc1CNS(=O)(=O)c1ccc(-n2cccn2)cc1	27	1	16	3	-9	98
O=c1[nH]c(/C=C/c2ccccc2F)nc2ccccc12	13	-4	26	7	-4	95
COc1ccc(-c2ccc(/C=C(\NC(=O)c3ccccc3)C(=O)N3CCOCC3)o2)cc1	6	2	11	0	98*	106
COc1ccc(N2C(=O)CC(N3CCN(c4cccc(Cl)c4)CC3)C2=O)cc1 (stereo unspecified)	10	8	15	4	2	118
CCC(=O)N1c2ccc(S(=O)(=O)N3CCCC3)cc2CC1C (stereo unspecified)	-5	-8	12	-1	1	96
CN(C)S(=O)(=O)c1ccc(Cl)c(NC(=O)CSc2nc3c(cc2C#N)C(=O)CC(C)(C)C3)c1	-1	30	0	5	15	107
CCc1sc(C(=O)N(CCOC)c2c(N)n(Cc3ccccc3)c(=O)[nH]c2=O)cc1C	x	x	x	x	x	96
Cc1cccc(N2CCN(C(=O)c3cn(C)c(=O)c4c3c3ccccc3n4C)CC2)c1C	3	-13	-1	2	88*	95
CN(C)/N=C/c1ccc(OC(=O)c2cccc([N+](=O)[O-])c2)cc1	22	-11	3	-21	98*	x
CCCCCC(=O)Nc1ccccc1N1CCOCC1	16	15	16	30	99*	107
O=c1c(C(c2c(O)nc3n(c2=O)CCS3)c2cccc3ccccc23)c(O)nc2n1CCS2	1	26	-14	-16	96*	96
Cc1ccc(NC(=O)CSc2nc(O)c(Cc3ccccc3)c(=O)n2-c2ccccc2)cc1	-5	16	7	26	99*	108
CC(C)(/C=N/NC(=O)CSCc1ccccc1Cl)CCC#N	18	13	5	28	98*	124
CCn1c(N)c(C(=O)NC2CCCCC2)sc1=S	12	-8	26	8	98*	96
CC(C)C(=O)n1nc(-c2cccnc2)nc1NCc1cccs1	0	-16	12	10	97*	107
CCOc1ccc(N2C(=O)CNC2=S)cc1	-9	-3	7	-28	91*	113
SMILES	Arr AP2 block	PolyA inhibitor	NLRP3 yeast inh	NALP1 inh	ALR H2O2 inh	DSG3 Ab inh
CCCCCN(C(=O)CCC(=O)OCc1cccc(Br)c1)c1c(N)n(CCCC)c(=O)[nH]c1=O	-4	-3	14	x	1	96
Cc1cc(C)nc(SCc2cc(=O)c(OC(=O)c3ccco3)co2)n1	-5	3	14	33	21	98
CCc1ccc(NC(=O)CSC2=C(C#N)C(c3ccco3)C3=C(CCCC3=O)N2)cc1 (stereo unspecified)	0	-11	26	-19	-11	100
COc1ccccc1OCC(=O)Nc1ccc2c(c1)OCO2	15	-1	11	24	x	108
Cc1ccccc1NC(=S)N/N=C/c1ccc(O)cc1O	21	0	9	-18	99*	102
Cc1nc(SCc2cccnc2)[nH]c(=O)c1C	-2	2	10	29	99*	u
CCCCNCCS(=O)(=O)NCc1ccc(OC)cc1	24	x	x	x	x	108
CCS(=O)(=O)Nc1ccc2c(c1)N(C(C)=O)c1ccccc1CC2	5	-1	13	28*	0	104
O=C(CC1CC2CCC1C2)N1CCN(S(=O)(=O)c2ccc(F)cc2)CC1 (stereo unspecified)	x	x	x	x	x	92
CCC1(CC)C(C#N)C(=O)NC(=O)C1C#N (stereo unspecified)	-7	x	x	x	x	x
Cc1cccnc1NC(=O)C1CCN(S(=O)(=O)c2ccc3c(c2)CCC(=O)N3)CC1	-6	0	-8	-5	90*	112
Cc1ccc(C(C)C)c(OCC(=O)c2c(O)c3ccccc3oc2=O)c1	-136	6	2	x	94*	106
CN(C)CCCNS(=O)(=O)c1ccc(N2CCC(c3ccc(Cl)cc3)=N2)cc1	x	-5	14	24	91*	x
CC(C)Cn1c(-c2nn(C)cc2Cl)n[nH]c1=S	3	-3	25	4	10	106
CCc1cccc(NC(=O)CSCc2nc3sc(C)c(C)c3c(=O)[nH]2)c1	-4	x	8	x	0	x
Clc1cc(NCc2cccs2)ccc1N1CCOCC1	1	2	34	36	97*	x
COc1ccc(N/N=C(/C#N)S(=O)(=O)c2nsc(C)c2C#N)cc1	24	9	3	-10	98*	x
CCc1ccccc1NC1=CC(=O)CC(C)(C)C1	0	-1	13	20	2	101
Cn1cnc([N+](=O)[O-])c1S(=O)(=O)Oc1ccccc1	-8	x	x	x	x	x
CCc1cc2ccccc2nc1SCC(=O)Nc1cc(C)on1	5	4	11	7	-6	87
CCOC(=O)c1sc(=S)n(C)c1N	1	0	12	14	99*	99
CCOc1ccc(C(=O)CCC(=O)N(CC)CC(=O)NCc2cccs2)cc1	-5	1	-2	x	10	102

Bioassay records: PubChem BioAssay, several laboratories
